Source: PubChem BioAssay AID463079 (The Scripps Research Institute Molecular Screening Center, 2010)
Among all 330,000 compounds or so, about 2,000 (0.61%) were called active. The sample holds actives, similar compounds and a random draw of the others, so the mix is not that of the screen.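 Rule for the calls: active = inhibition above that plate's mean sample inhibition plus 3 SD (cut at about 26% in these data); inactive = the rest.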

Test: ATP-evoked calcium signal inhibitors, parental CHO, primary screen, counter-screen for OX1R antagonist project, cell-based, fluorescence, Fluo-8 calcium dye (AID 463079);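 note: 0% = ATP-challenged DMSO wells and 100% = DMSO wells without ATP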
Details: parental CHO-K1, ATP-induced calcium, Fluo-8 fluorescence; at 5.6 µM; stronger effect = higher value
Method in brief: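 test system = CHO parental line | reagent = ATP stimulus | measured by = intracellular calcium via Fluo-8 no-wash fluorescent dye | control set = ATP and no-ATP DMSO wells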

Compound | inhibition
COc1cc(C2OC(c3cc(OC)c(OC)c(OC)c3)C(C)C2C)cc(OC)c1OC (stereo not drawn) | -16.8% (inactive)
CC(OC(=O)/C=C/c1ccccc1)C(=O)Nc1ccc(C(N)=O)cc1 (stereo not drawn) | -8.76% (inactive)
COc1cc(F)c(C2=CC(=O)CC(C)(C)C2)cc1F | -13.2% (inactive)
COc1cc(CC(=O)Nc2nc(-c3ccc(F)c(F)c3)cs2)cc(OC)c1OC | 50.5% (active)
Cc1ccc(Cl)c(NC(=O)CN(C)CC(=O)Nc2ccc(F)c(F)c2F)c1Cl | -2.12% (inactive)
COCCOC(=O)c1[nH]c2c(c1C)C(=O)CC(c1ccc(OC)cc1)C2 (stereo not drawn) | -15.7% (inactive)
Cc1c(Cl)cccc1NC(=S)N(Cc1ccccc1)Cc1cccnc1 | -0.95% (inactive)
COc1cccc(CC(=O)Nc2nc(-c3ccc(OC)c(OC)c3)cs2)c1 | 50.6% (active)
C/C(=N\NC(=O)CNC(=O)C(c1ccccc1)c1ccccc1)c1ccc(C)cc1 | 30.7% (active)
Cc1nn(C)cc1C(=O)c1ccccc1 | -6.65% (inactive)
Cc1nc(CNS(=O)(=O)c2cc([N+](=O)[O-])ccc2C)cs1 | -14.4% (inactive)
CC1CCN(c2ccc(-c3ccc(NC(=O)c4ccco4)cc3)nn2)CC1 | 45% (active)
OCC[C@H]1C[C@@H](O)[C@H](O)[C@@]2(OCCc3ccccc32)O1 | -2.14% (inactive)
COc1ccc(-c2noc(C(C)NS(=O)(=O)c3ccc(NC(C)=O)cc3)n2)cc1 (stereo not drawn) | -2.83% (inactive)
COc1ccc(-n2c(C)cc(C(=O)COC(=O)c3cc(OC)c(OC)cc3NC(=O)c3cccs3)c2C)cc1 | -15.5% (inactive)
Cc1ccc(C)c(Cn2nnc3c(=O)[nH]c(C(=O)Nc4ccc(F)cc4)nc32)c1 | -8.13% (inactive)
O=C(c1ccc(Br)o1)N1CCN(CCOc2ccccc2)CC1 | -7.03% (inactive)
Cc1cc(OCC(=O)NC2CCN(C)CC2)ccc1[N+](=O)[O-] | -4.54% (inactive)
CC1CC(C)CN(C(=O)COC(=O)c2ccc3ncsc3c2)C1 (stereo not drawn) | -8.36% (inactive)
Cc1cc(OCCCCOc2ccc(C#N)cc2)ccc1[N+](=O)[O-] | 44.9% (active)
O=S(=O)(NC1CC2CCC1C2)c1ccc(Cl)cc1 (stereo not drawn) | -7.07% (inactive)
CC(C)=CCN1CCN(CCCc2ccccc2)CC1CCO (stereo not drawn) | -8.88% (inactive)

Compound | inhibition
CCCC(C(=O)n1nc(C)cc1C)C(NS(=O)(=O)c1ccc(C)cc1)c1ccccc1 (stereo not drawn) | 40.6% (active)
OCCN(Cc1ccccc1)Cc1ccc(Cl)cc1 | -28.2% (inactive)
COc1cc(OC)c2c(-c3cccc(-c4cccc(N)c4)c3)cc(=O)oc2c1 | -15.7% (inactive)
Cc1cccc(C(=O)OCC(=O)Nc2sc3c(c2C#N)CCC3)c1 | -1.94% (inactive)
COC(=O)c1sc(-c2ccc(C(C)(C)C)cc2)cc1NC(=O)/C=C/C(=O)O | 38.8% (active)
NC(=O)c1ccc(-c2csnn2)cc1 | -15.6% (inactive)
COc1cccc(OC)c1C(=O)N1CCN(Cc2cccnc2)CC1 | 2.69% (inactive)
Cc1ccc(O/C=C2\OC(=O)c3ccccc32)cc1 | 3.04% (inactive)
CCCCNC(=O)C(C)N(CCN(C)C)C(=O)CCCCCN1C(=O)NC(c2ccc(Cl)cc2)C(C(=O)OCc2ccccc2)=C1C (stereo not drawn) | -17% (inactive)
Cc1ccc(O)c(NC(=S)NC(=O)COc2ccc(Br)cc2)c1 | 58.4% (active)
Cc1cc(N=Nc2ccc3ccccc3c2)ccc1O | 14.3% (inactive)
COc1cc(OC)cc(C(=O)NCC(=O)OCC(=O)NC(C)CCc2ccccc2)c1 (stereo not drawn) | -9.76% (inactive)
Cc1cc(C)c2nc(SCC(=O)N(C)C3CCS(=O)(=O)C3)cc(C)c2c1 (stereo not drawn) | -7.05% (inactive)
COc1ccc(C(=O)OCC(=O)c2cc(C)n(CC3CCCO3)c2C)cc1[N+](=O)[O-] (stereo not drawn) | -4.71% (inactive)
c1ccc(CN=C2Nc3ccccc3CS2)nc1 | -13.6% (inactive)
COCCCNc1nc2c(-c3cccc(C)c3)nnn2c2ccc(Cl)cc12 | -27.9% (inactive)
CCC(C)N(C(=O)CSc1nnnn1-c1ccccc1OC)C1CCS(=O)(=O)C1 (stereo not drawn) | -20% (inactive)
Cc1ccc(S(=O)(=O)Nc2ccc(F)c(S(=O)(=O)N3CCOCC3)c2)cc1 | -18.4% (inactive)
O=C(c1ccccc1Cl)N(Cc1ccccc1F)N1C(=O)CCCC1=O | 6.42% (inactive)
CCCOC(=O)c1[nH]c2c(c1C)C(=O)CC(c1cccs1)C2 (stereo not drawn) | -21.6% (inactive)
CC(C)c1cc(C(N)=O)c(NC(=O)c2cccc(COc3ccc(Br)cc3)c2)s1 | -12.5% (inactive)
COc1ccc(OC)c(-c2csc(NC(=O)COC(=O)C3CC3)n2)c1 | -16.7% (inactive)

Compound | inhibition
Cc1cccc(C)c1NC(=O)CNC(=O)c1c(C)nn(-c2ccccc2)c1C | 9.7% (inactive)
COc1cc(OC)cc(-c2cc3ccc(F)cc3cn2)c1 | -22.7% (inactive)
O=C(Nc1cccc([N+](=O)[O-])c1)c1ccc2c(c1)OCO2 | -1.24% (inactive)
CCc1ccccc1NC(=O)c1ccc2snnc2c1 | -1.87% (inactive)
CCC1(c2ccccc2)NC(=O)N(CC(=O)Nc2ccccc2C(=O)NC2CCCC2)C1=O (stereo not drawn) | -8.29% (inactive)
Cc1ccccc1S(=O)(=O)N1[C@@H](c2cccc(Cl)c2)C(C(=O)O)=CC[C@H]1c1ccc(Cl)cc1 | -5.28% (inactive)
O=C(CSc1ncn[nH]1)Nc1nsc(-c2ccccc2)n1 | 0.25% (inactive)
CCSc1nc(=S)n(CC)c(C)c1C(C)=O | -1.19% (inactive)
COc1ccc(NC(=O)c2ccccc2[N+](=O)[O-])cc1OC | -4.31% (inactive)
Cc1nc(CNS(=O)(=O)c2ccc(Oc3ccccc3)cc2)cs1 | 44.4% (active)
Cc1cc(C)cc(OCC(=O)Nc2ccc(S(=O)(=O)Nc3ccccn3)cc2)c1 | 2.04% (inactive)
CC(=O)Nc1ccccc1Sc1ccc2c3c(cccc13)C(=O)N(c1ccc(C)cc1)C2=O | -4.4% (inactive)
Cc1ccc(S(=O)(=O)N2CCN(c3ncnc4ccccc34)CC2)cc1 | 0.84% (inactive)
COc1ccccc1N1CCN(C(=O)CSc2ncnc3c2cnn3-c2ccc(C)c(C)c2)CC1 | -14.4% (inactive)
O=C(CNC(=O)c1ccc(Br)o1)NCC1CCCO1 (stereo not drawn) | 4.99% (inactive)
Cc1nc(-c2ccc(Cl)cc2)sc1C(=O)CBr | 16.1% (inactive)
CN(C(=O)CN(CCO)CC(=O)N(C)C(C)(C)Cc1ccccc1)C(C)(C)Cc1ccccc1 | 52.8% (active)
O=S(=O)(c1cccc(Cn2nnc(-c3ccc(F)cc3)n2)c1)N1CCOCC1 | 41.7% (active)
Cc1oc2c(F)c(F)c(F)c(F)c2c1S(=O)(=O)Nc1cccc(C(F)(F)F)c1 | 42.3% (active)
COCCCN1C(=O)C(=O)/C(=C(/O)c2ccc(S(=O)(=O)N3CCOCC3)cc2)C1c1ccc(F)cc1 (stereo not drawn) | 14.2% (inactive)
Cc1ccc(NC(=O)c2sccc2C)cc1[N+](=O)[O-] | -13% (inactive)
CC1(C)Oc2ccc(C(=O)N3CCOCC3)cc2N(CC(=O)Nc2ccccc2)C1=O | -10.5% (inactive)

Compound | inhibition
C=CCOc1cccc(C2C(C(=O)c3ccc(C)o3)=C(O)C(=O)N2CCCn2ccnc2)c1 (stereo not drawn) | 4.82% (inactive)
O=Cc1c(Cl)cccc1Cl | -9.8% (inactive)
Cn1nccc1CNC(=O)c1ccnn1C | 7.66% (inactive)
CC(=O)N1CCCc2cc(S(=O)(=O)N3CCCC(C(=O)N4CCN(c5cccc(Cl)c5)CC4)C3)ccc21 (stereo not drawn) | 66.2% (active)
COc1cccc(CSc2nc3nc(C)cc(C)n3n2)c1 | 9.68% (inactive)
CNS(=O)(=O)c1ccc(C(=O)NCC(=O)NCCc2ccc3c(c2)OCCO3)cc1 | -17.8% (inactive)
CC(=O)N1c2ccc(S(=O)(=O)N3CCCC(C(=O)Nc4cccc(Cl)c4)C3)cc2CC1C (stereo not drawn) | -6.72% (inactive)
CCCCn1c(N)c(N(CCOC)C(=O)c2cccc(OCc3ccccc3)c2)c(=O)[nH]c1=O | -12.8% (inactive)
CC(=O)N1CCCc2cc(S(=O)(=O)N3CCCC(C(=O)NCc4ccc(Cl)cc4)C3)ccc21 (stereo not drawn) | -11.9% (inactive)
COc1ccc(S(=O)(=O)N2CCN(c3ncnc4c(-c5ccccc5)nsc34)CC2)cc1 | -9.64% (inactive)
CC[C@]1(C(=O)OC)[C@H]2C(=O)N(Cc3ccccc3)C(=O)[C@H]2[C@H]2CN=C(SCc3ccccc3)N21 | -23.1% (inactive)
COc1ccc(CC(=O)Nc2nc(-c3ccc(F)c(F)c3)cs2)cc1OC | 55.3% (active)
Cc1ccc(S(=O)(=O)NC(=O)Nc2nc(-c3ccc(F)c(F)c3)cs2)cc1 | 13.3% (inactive)
CC(C)Cc1cc(C(=O)NCCc2ccccc2)no1 | -2.04% (inactive)
CCCc1ccc(-c2csc(NC(=O)Cc3cccs3)n2)cc1 | -13.1% (inactive)
O=C(CSc1ncn[nH]1)Nc1nc(-c2cccc([N+](=O)[O-])c2)cs1 | 29.9% (active)
O=C(N/C(=C\c1ccc(O)cc1)C(=O)N1CCCCC1)c1ccccc1 | -2.82% (inactive)
COc1ccc(NS(=O)(=O)c2ccc(NC(=S)NC(=O)CC(C)C)cc2)cc1 | 44.3% (active)
Cc1ccc(S(=O)(=O)NCc2csc(C)n2)c(C)c1 | -13.8% (inactive)
COCCCNC(=O)c1ccc(CNS(=O)(=O)c2ccc(NC(C)=O)cc2)cc1 | -6.87% (inactive)
Oc1c(Cl)cc(Cl)c(Cl)c1Cc1c(O)c(Cl)cc(Cl)c1Cl | 70.6% (active)
CC[C@]1(O)C[C@@H]2CN(CCc3c([nH]c4ccccc34)[C@@](C(=O)OC)(c3cc4c(cc3OC)N(C)[C@H]3[C@@](O)(C(=O)OC)[C@H](OC(C)=O)[C@]5(CC)C=CCN6CC[C@]43[C@@H]65)C2)C1 | -20.6% (inactive)
